Values after ≈ are worked out from the molar mass of the structure shown. Active and inactive are the calls of the source. The calls are words filed in the database; no cut-off is given here.
Tests used:
Candida albicans [1] = assay: Antifungal activity against Candida albicans ATCC 10231 after 48 hrs by broth dilution method; type: functional; conditions: ATCC 10231, 48 h
Candida albicans [2] = assay: Antifungal activity against Candida albicans ATCC 64124 after 48 hrs by broth dilution method; type: functional; conditions: Candida albicans, ATCC 64124, 48 h
Outline: (§1)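 CLSI M27-A3 broth microdilution with minor modifications. Overnight YPD culture grown at 35 °C, 200 rpm, adjusted to OD600 0.12, diluted in RPMI 1640 buffered to pH 7.0 with 0.165 M MOPS to a final 1–2 × 10^3 CFU/mL. Test compounds at 0.015–31.3 µg/mL, 48 h at 35 °C, DMSO <1.25%. […] Triplicate.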

Candida albicans [3] = assay: Antifungal activity against itraconazole and fluconazole susceptible Candida albicans ATCC MYA-2876 after 48 hrs by broth dilution method; type: functional; conditions: Candida albicans, ATCC MYA-2876, 48 h
Candida albicans [4] = assay: Antifungal activity against itraconazole and fluconazole resistant Candida albicans ATCC 90819 after 48 hrs by broth dilution method; type: functional; conditions: Candida albicans, ATCC 90819, 48 h; outline: as §1
Candida albicans [5] = assay: Antifungal activity against itraconazole and fluconazole susceptible Candida albicans ATCC MYA-2310 after 48 hrs by broth dilution method; type: functional; conditions: Candida albicans, ATCC MYA-2310, 48 h
Candida albicans [6] = assay: Antifungal activity against itraconazole and fluconazole resistant Candida albicans ATCC MYA-1237 after 48 hrs by broth dilution method; type: functional; conditions: Candida albicans, ATCC MYA-1237, 48 h; outline: as §1
Candida albicans [7] = assay: Antifungal activity against itraconazole and fluconazole resistant Candida albicans ATCC MYA-1003 after 48 hrs by broth dilution method; type: functional; conditions: Candida albicans, ATCC MYA-1003, 48 h; outline: as §1
Nakaseomyces glabratus = assay: Antifungal activity against Candida glabrata ATCC 2001 after 48 hrs by broth dilution method; type: functional, CBS 138; conditions: Nakaseomyces glabratus, CBS 138, 48 h
Pichia kudriavzevii = assay: Antifungal activity against Candida krusei ATCC 6258 after 48 hrs by broth dilution method; type: functional; conditions: Pichia kudriavzevii, ATCC 6258, 48 h
Outline: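 Yeasts tested per CLSI M27-A3 with minor changes. An overnight YPD culture (35 °C, 200 rpm) was adjusted to OD600 0.12 and diluted in MOPS-buffered RPMI 1640 (pH 7.0) to a final 1–2 × 10^3 CFU/mL. Compounds 0.015–31.3 µg/mL, DMSO <1.25%.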

Candida parapsilosis [8] = assay: Antifungal activity against Candida parapsilosis ATCC 22019 after 48 hrs by broth dilution method; type: functional; conditions: Lodderomyces parapsilosis, ATCC 22019, 48 h
Aspergillus flavus = assay: Antifungal activity against Aspergillus flavus ATCC MYA-3631 after 48 hrs by broth dilution method; type: functional; conditions: ATCC MYA-3631, 48 h
Aspergillus nidulans [9] = assay: Antifungal activity against Aspergillus nidulans ATCC 38163 after 48 hrs by broth dilution method; type: functional; conditions: Aspergillus nidulans, ATCC 38163, 48 h
Outline: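 A. nidulans run per CLSI M38-A2. PDA spores were filtered through glass wool and counted by hemocytometer. Test range 0.03–31.3 µg/mL in MOPS-buffered RPMI 1640 (pH 7.0), final 5 × 10^5 CFU/mL.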

Aspergillus terreus = assay: Antifungal activity against Aspergillus terreus ATCC MYA-3633 after 48 hrs by broth dilution method; type: functional; conditions: Aspergillus terreus, ATCC MYA-3633, 48 h
Outline: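 Molds tested per CLSI M38-A2. Spores were harvested from sporulating PDA cultures by filtering through glass wool and counted on a hemocytometer. Serial dilutions (0.03–31.3 µg/mL) were made in RPMI 1640 buffered to pH 7.0 with 0.165 M MOPS, final inoculum 5 × 10^5 CFU/mL.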

Candida albicans [10] = assay: Antifungal activity against Candida albicans ATCC 10231 after 48 hrs in the presence of 10% FBS by broth dilution method; type: functional; conditions: ATCC 10231, 48 h
Candida parapsilosis [11] = assay: Antifungal activity against Candida parapsilosis ATCC 22019 after 48 hrs in the presence of 10% FBS by broth dilution method; type: functional; conditions: Lodderomyces parapsilosis, ATCC 22019, 48 h
Aspergillus nidulans [12] = assay: Antifungal activity against Aspergillus nidulans ATCC 38163 after 48 hrs in the presence of 10% FBS by broth dilution method; type: functional; conditions: ATCC 38163, 48 h
Candida albicans [13] = assay: Antibiofilm activity against voriconazole resistant Candida albicans ATCC 64124 sessile cells incubated for 24 hrs by XTT reduction assay; type: functional; conditions: ATCC 64124, 24 h
Outline: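 Strain B grown overnight in YPD broth at 35 °C, diluted to OD600 0.1 (~10^6 CFU/mL), then grown statically for 24 h at 37 °C to form biofilm. Washed with PBS, then drug in RPMI 1640 at 0.12–62.5 µg/mL for 24 h at 37 °C. Read-out: XTT 0.5 mg/mL with menadione 1 µM, 2 h, A490. SMIC50/SMIC80 are 50%/80% decreases versus drug-free biofilm. Duplicate.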

A549 = assay: Cytotoxicity against human A549 cells up to 31 ug/ml after 24 hrs by resazurin-based fluorescence assay; type: cell-based; conditions: a549, 24 h
Outline: (§2)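 Cells grown in DMEM with 10% FBS at 37 °C, 5% CO2, and seeded at 10000 (HEK-293) or 3000 (BEAS-2B, A549) per well. After 16 h, exposed 24 h to 0.13–31 µg/mL final in medium with 0.1–0.4% DMSO. Resazurin added for 6–10 h; fluorescence read at 560/590 nm and survival normalized to DMSO control after background subtraction. Triton X-100 12.5% v/v positive control; duplicate.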

HEK293 = assay: Cytotoxicity against HEK293 cells up to 31 ug/ml after 24 hrs by resazurin-based fluorescence assay; type: cell-based; conditions: human, hek293, 24 h; outline: as §2
BEAS-2B = assay: Cytotoxicity against human BEAS2B cells up to 31 ug/ml after 24 hrs by resazurin-based fluorescence assay; type: cell-based; outline: as §2
[14] = Aqueous solubility of the compound; type: physicochemical; conditions: buffer
[15] = Solubility of the compound in DMSO; type: physicochemical
Candida parapsilosis [16] = assay: Ratio of MIC in presence of 10% FBS to MIC in absence of 10% FBS for Candida parapsilosis ATCC 22019; type: functional
Outline: (§3)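 MIC broth dilution run in parallel in RPMI 1640 with or without 10% fetal bovine serum against C. albicans ATCC 10231, C. parapsilosis ATCC 22019 and A. nidulans ATCC 38163.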

Candida albicans [17] = assay: Ratio of MIC in presence of 10% FBS to MIC in absence of 10% FBS for Candida albicans ATCC 10231; type: functional; outline: as §3
Aspergillus nidulans [18] = assay: Ratio of MIC in presence of 10% FBS to MIC in absence of 10% FBS for Aspergillus nidulans ATCC 38163; type: functional; outline: as §3
Candida albicans [19] = assay: Ratio of MIC80 for voriconazole resistant Candida albicans ATCC 64124 sessile cells to MIC for voriconazole resistant Candida albicans ATCC 64124; type: functional
Candida albicans [20] = assay: Antifungal activity against Candida albicans ATCC 10231 at 7.8 ug/mL incubated for 1 hr by propidium iodide staining-based fluorescence microscopic method; type: functional
Outline: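 C. albicans ATCC 10231 grown overnight in YPD broth at 35 °C with shaking at 200 rpm, then transferred to RPMI 1640. Cells were exposed to drug and stained with propidium iodide, which enters only cells with compromised membranes. Uptake was judged by fluorescence microscopy against an untreated control.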

Candida albicans [21] = assay: Inhibition of 14alpha-demethylase in Candida albicans ATCC 10231 assessed as ergosterol levels at 0.975 ug/mL by GC-MS analysis; parameters: scale not given: the % may be the effect or the level left
Outline: (§4)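 C. albicans ATCC 10231 was treated with drug or DMSO (no-drug control). Sterols were extracted and analysed by GC-MS; lanosterol, eburicol, ergosterol and 14α-methyl ergosta-8,24(28)-diene-3β,6α-diol were quantified as percent of sterols.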

Candida albicans [22] = assay: Inhibition of 14alpha-demethylase in Candida albicans ATCC 10231 assessed as lanosterol levels at 0.975 ug/mL by GC-MS analysis; parameters: scale not given: the % may be the effect or the level left; outline: as §4
Candida albicans [23] = assay: Inhibition of 14alpha-demethylase in Candida albicans ATCC 10231 assessed as eburicol levels at 0.975 ug/mL by GC-MS analysis; parameters: scale not given: the % may be the effect or the level left; outline: as §4
Candida albicans [24] = assay: Inhibition of 14alpha-demethylase in Candida albicans ATCC 10231 assessed as 14alpha-methyl ergosta-8,24(28)-dien-3beta,6alpha-diol levels at 0.975 ug/mL by GC-MS analysis; parameters: scale not given: the % may be the effect or the level left; outline: as §4
Candida albicans [25] = assay: Inhibition of 14alpha-demethylase in Candida albicans ATCC 10231 assessed as total sterol levels at 0.975 ug/mL by GC-MS analysis; parameters: scale not given: the % may be the effect or the level left; outline: as §4

CCCCCCCCCCCCCCN1CCNCC1
MIC (Candida albicans [1]): 3.5 µM (≈ 0.989 µg/mL) | MIC (Candida albicans [2]): 3.5 µM (≈ 0.989 µg/mL) | MIC (Candida albicans [3]): 3.5 µM (≈ 0.989 µg/mL) | MIC (Candida albicans [4]): 6.9 µM (≈ 1.95 µg/mL) | MIC (Candida albicans [5]): 3.5 µM (≈ 0.989 µg/mL) | MIC (Candida albicans [6]): 6.9 µM (≈ 1.95 µg/mL) | MIC (Candida albicans [7]): 6.9 µM (≈ 1.95 µg/mL) | MIC (Nakaseomyces glabratus): 3.5 µM (≈ 0.989 µg/mL) | MIC (Pichia kudriavzevii): 3.5 µM (≈ 0.989 µg/mL) | MIC (Candida parapsilosis [8]): 3.5 µM (≈ 0.989 µg/mL) | MIC (Aspergillus flavus): 3.5 µM (≈ 0.989 µg/mL) | MIC (Aspergillus nidulans [9]): 3.5 µM (≈ 0.989 µg/mL) | MIC (Aspergillus terreus): 3.5 µM (≈ 0.989 µg/mL) | MIC (Candida albicans [10]): 7.8 µg/mL | MIC (Candida parapsilosis [11]): 7.8 µg/mL | MIC (Aspergillus nidulans [12]): 7.8 µg/mL | MIC50 (Candida albicans [13]): 15.6 µg/mL (≈ 55.2 µM) | MIC80 (Candida albicans [13]): 62.5 µg/mL (≈ 221 µM) | Activity (A549): Toxic | Activity (HEK293): Toxic | Activity (BEAS-2B): Toxic | solubility [14]: Soluble | solubility [15]: Soluble | Ratio (Candida parapsilosis [16]): 2 - 8 | Ratio (Candida albicans [17]): 2 - 8 | Ratio (Aspergillus nidulans [18]): 2 - 8 | Ratio (Candida albicans [19]): 16 - 64

CCCCCCCCCCCCN1CCN(CC(O)(Cn2cncn2)c2ccc(Cl)cc2Cl)CC1 (centres undefined)
MIC (Candida albicans [1]): 3.7 µM (≈ 1.94 µg/mL) | MIC (Candida albicans [2]): 14.9 µM (≈ 7.82 µg/mL) | MIC (Candida albicans [3]): 7.4 µM (≈ 3.88 µg/mL) | MIC (Candida albicans [4]): 7.4 µM (≈ 3.88 µg/mL) | MIC (Candida albicans [5]): 7.4 µM (≈ 3.88 µg/mL) | MIC (Candida albicans [6]): 7.4 µM (≈ 3.88 µg/mL) | MIC (Candida albicans [7]): 3.7 µM (≈ 1.94 µg/mL) | MIC (Nakaseomyces glabratus): 1.9 µM (≈ 0.997 µg/mL) | MIC (Pichia kudriavzevii): 3.7 µM (≈ 1.94 µg/mL) | MIC (Candida parapsilosis [8]): 0.46 µM (≈ 0.241 µg/mL) | MIC (Aspergillus flavus): 7.4 µM (≈ 3.88 µg/mL) | MIC (Aspergillus nidulans [9]): 3.7 µM (≈ 1.94 µg/mL) | MIC (Aspergillus terreus): 3.7 µM (≈ 1.94 µg/mL) | MIC (Candida albicans [10]): 1.95 µg/mL | MIC (Candida parapsilosis [11]): 0.24 µg/mL | MIC (Aspergillus nidulans [12]): 3.9 µg/mL | MIC50 (Candida albicans [13]): 15.6 µg/mL (≈ 29.7 µM) | MIC80 (Candida albicans [13]): 31.3 µg/mL (≈ 59.7 µM) | Activity (Candida albicans [20]): inactive | Activity (Candida albicans [21]): 50.6% | Activity (Candida albicans [22]): 29.5% | Activity (Candida albicans [23]): 1.15% | Activity (Candida albicans [24]): 11.1% | solubility [14]: Soluble | solubility [15]: Soluble | Ratio (Candida albicans [19]): 2 - 4 | Activity (Candida albicans [25]): 3.56 to 4.08%

From ChEMBL document CHEMBL4024783, “Alkylated Piperazines and Piperazine-Azole Hybrids as Antifungal Agents” (J Med Chem, 2018)
